{"source": "ChEMBL document CHEMBL4680218", "about": "“Design and synthesis of tripeptidyl furylketones as selective inhibitors against the β5 subunit of human 20S proteasome” (Eur J Med Chem, 2020)", "key": {"[1]": {"target": "T1, Proteasome Macropain subunit MB1 (Homo sapiens, UniProt P28074)", "T1 sequence (P28074 whole entry)": "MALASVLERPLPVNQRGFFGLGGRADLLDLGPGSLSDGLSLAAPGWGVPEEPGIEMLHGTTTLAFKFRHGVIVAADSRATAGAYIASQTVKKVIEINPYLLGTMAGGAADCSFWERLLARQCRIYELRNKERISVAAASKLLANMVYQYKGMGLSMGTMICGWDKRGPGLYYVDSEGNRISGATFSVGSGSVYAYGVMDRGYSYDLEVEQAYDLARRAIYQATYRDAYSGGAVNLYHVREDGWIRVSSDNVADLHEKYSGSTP", "assay": "Inhibition of chymotrypsin-like activity of human 20S proteasome beta5 subunit using Suc-LLVY-Glo as substrate incubated for 2 hrs followed by substrate addition and measured for 10 mins by bioluminescent assay", "how_it_was_run": "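Human constitutive 20S proteasome (1 μg/mL) was combined with compound serially diluted in 10 mM HEPES pH 7.6, with final DMSO 1% (v/v). After 2 h at 25 °C, Suc-LLVY-Glo (CT-L), Z-LRR-Glo (T-L) or Z-nLPnLD-Glo (C-L) reagent was added. Luminescence was read over 10 min, and IC50 was taken from inhibition rates.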"}, "[2]": {"target": "T2, Proteasome Macropain subunit MB1 (Homo sapiens) (UniProt P28074)", "T2 sequence (whole entry)": "T1 sequence (P28074 whole entry)", "assay": "Inhibition of chymotrypsin-like activity of human 20S proteasome beta5 subunit at 50 uM using Suc-LLVY-Glo as substrate incubated for 2 hrs followed by substrate addition and measured for 10 mins by bioluminescent assay relative to control", "settings": "time 130.0 min", "how_it_was_run": "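Human constitutive 20S proteasome (1 µg/mL) was incubated with compound for 2 h at 25 °C in 10 mM HEPES pH 7.6 with 1% DMSO final. Suc-LLVY-Glo substrate was then added, and luminescence was read over 10 min. Inhibition rate was calculated against the uninhibited signal.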"}}, "data": [{"smiles": "CC(C)C[C@H](NC(=O)[C@H](Cc1ccc(O)cc1)NC(=O)[C@H](Cc1ccc(Cl)cc1)NC(=O)OC(C)(C)C)C(=O)c1ccco1", "values": [{"measurement": "IC50", "setting": "[1]", "value": 7.26, "unit": "µM"}, {"measurement": "inhibition", "setting": "[2]", "value": "> 50", "unit": "%"}]}, {"smiles": "Cc1ccc(S(=O)(=O)N[C@@H](CC(=O)NCC(C)C)C(=O)N[C@@H](C)C(=O)N[C@@H](CC(C)C)C(=O)c2ccco2)cc1", "values": [{"measurement": "IC50", "setting": "[1]", "value": 3.12, "unit": "µM"}, {"measurement": "inhibition", "setting": "[2]", "value": "> 50", "unit": "%"}]}, {"smiles": "CC(C)C[C@H](NC(=O)[C@H](Cc1ccc(Cl)cc1)NC(=O)[C@H](Cc1ccccc1)NC(=O)OCc1ccccc1)C(=O)c1ccco1", "values": [{"measurement": "IC50", "setting": "[1]", "value": "> 50", "unit": "µM"}, {"measurement": "inhibition", "setting": "[2]", "value": "> 50", "unit": "%"}]}, {"smiles": "COc1ccc(C[C@H](NC(=O)[C@H](Cc2ccccc2)NC(=O)c2ccccc2Br)C(=O)N[C@@H](CC(C)C)C(=O)c2ccco2)cc1", "values": [{"measurement": "IC50", "setting": "[1]", "value": "> 50", "unit": "µM"}, {"measurement": "inhibition", "setting": "[2]", "value": "> 50", "unit": "%"}]}, {"smiles": "COc1ccc(C[C@H](NC(=O)[C@H](Cc2ccccc2)NC(=O)c2ccccc2OC)C(=O)N[C@@H](CC(C)C)C(=O)c2ccco2)cc1", "values": [{"measurement": "IC50", "setting": "[1]", "value": "> 50", "unit": "µM"}, {"measurement": "inhibition", "setting": "[2]", "value": "> 50", "unit": "%"}]}, {"smiles": "COC[C@H](NC(=O)[C@H](Cc1ccccc1)NC(=O)OCc1ccccc1)C(=O)N[C@@H](CC(C)C)C(=O)c1ccco1", "values": [{"measurement": "IC50", "setting": "[1]", "value": 4.16, "unit": "µM"}, {"measurement": "inhibition", "setting": "[2]", "value": "> 50", "unit": "%"}]}, {"smiles": "COc1ccc(C[C@H](NC(=O)OC(C)(C)C)C(=O)N[C@@H](C)C(=O)N[C@@H](CC(C)C)C(=O)c2ccco2)cc1", "values": [{"measurement": "IC50", "setting": "[1]", "value": 12, "unit": "µM"}, {"measurement": "inhibition", "setting": "[2]", "value": "> 50", "unit": "%"}]}, {"smiles": "Cc1ccc(S(=O)(=O)N[C@@H](Cc2ccccc2)C(=O)N[C@@H](Cc2ccc(O)cc2)C(=O)N[C@@H](CC(C)C)C(=O)c2ccco2)cc1", "values": [{"measurement": "IC50", "setting": "[1]", "value": 2.33, "unit": "µM"}, {"measurement": "inhibition", "setting": "[2]", "value": "> 50", "unit": "%"}]}, {"smiles": "COC[C@H](NC(=O)[C@H](CC(=O)NCCC(C)C)NS(=O)(=O)c1ccc(C)cc1)C(=O)N[C@@H](CC(C)C)C(=O)c1ccco1", "values": [{"measurement": "IC50", "setting": "[1]", "value": "> 50", "unit": "µM"}, {"measurement": "inhibition", "setting": "[2]", "value": "> 50", "unit": "%"}]}, {"smiles": "COC[C@H](NC(=O)[C@H](Cc1ccc(OC)cc1)NC(=O)OC(C)(C)C)C(=O)N[C@@H](CC(C)C)C(=O)c1ccco1", "values": [{"measurement": "IC50", "setting": "[1]", "value": 5.86, "unit": "µM"}, {"measurement": "inhibition", "setting": "[2]", "value": "> 50", "unit": "%"}]}, {"smiles": "COc1ccc(C[C@H](NC(=O)c2cnccn2)C(=O)N[C@@H](Cc2ccc(O)cc2)C(=O)N[C@@H](CC(C)C)C(=O)c2ccco2)cc1", "values": [{"measurement": "IC50", "setting": "[1]", "value": 8.25, "unit": "µM"}, {"measurement": "inhibition", "setting": "[2]", "value": "> 50", "unit": "%"}]}, {"smiles": "COc1ccc(C[C@H](NC(=O)[C@H](Cc2ccccc2)NC(=O)c2ccccc2C)C(=O)N[C@@H](CC(C)C)C(=O)c2ccco2)cc1", "values": [{"measurement": "IC50", "setting": "[1]", "value": 3.19, "unit": "µM"}, {"measurement": "inhibition", "setting": "[2]", "value": "> 50", "unit": "%"}]}, {"smiles": "Cc1ccc(S(=O)(=O)N[C@@H](CC(=O)NCC(C)(C)C)C(=O)N[C@@H](C)C(=O)N[C@@H](CC(C)C)C(=O)c2ccco2)cc1", "values": [{"measurement": "IC50", "setting": "[1]", "value": 5.63, "unit": "µM"}, {"measurement": "inhibition", "setting": "[2]", "value": "> 50", "unit": "%"}]}, {"smiles": "CC(C)C[C@H](NC(=O)[C@H](C)NC(=O)[C@H](Cc1ccccc1)NC(=O)OC(C)(C)C)C(=O)c1ccco1", "values": [{"measurement": "IC50", "setting": "[1]", "value": 45.6, "unit": "µM"}, {"measurement": "inhibition", "setting": "[2]", "value": "> 50", "unit": "%"}]}, {"smiles": "COc1ccc(C[C@H](NC(=O)[C@H](Cc2ccccc2)NC(=O)c2ccccc2[N+](=O)[O-])C(=O)N[C@@H](CC(C)C)C(=O)c2ccco2)cc1", "values": [{"measurement": "IC50", "setting": "[1]", "value": 7.26, "unit": "µM"}, {"measurement": "inhibition", "setting": "[2]", "value": "> 50", "unit": "%"}]}, {"smiles": "COC[C@H](NC(=O)[C@H](Cc1ccccc1)NC(=O)OC(C)(C)C)C(=O)N[C@@H](CC(C)C)C(=O)c1ccco1", "values": [{"measurement": "IC50", "setting": "[1]", "value": 14.3, "unit": "µM"}, {"measurement": "inhibition", "setting": "[2]", "value": "> 50", "unit": "%"}]}, {"smiles": "CC(=O)N[C@@H](Cc1ccccc1)C(=O)N[C@@H](Cc1ccc(O)cc1)C(=O)N[C@@H](CC(C)C)C(=O)c1ccco1", "values": [{"measurement": "IC50", "setting": "[1]", "value": 13.9, "unit": "µM"}, {"measurement": "inhibition", "setting": "[2]", "value": "> 50", "unit": "%"}]}, {"smiles": "Cc1ccc(S(=O)(=O)N[C@@H](CC(=O)NCCC(C)C)C(=O)N[C@@H](C)C(=O)N[C@@H](CC(C)C)C(=O)c2ccco2)cc1", "values": [{"measurement": "IC50", "setting": "[1]", "value": 6.3, "unit": "µM"}, {"measurement": "inhibition", "setting": "[2]", "value": "> 50", "unit": "%"}]}, {"smiles": "CC(C)C[C@H](NC(=O)[C@H](Cc1ccc(O)cc1)NC(=O)[C@H](Cc1ccc(O)cc1)NC(=O)c1ccc(CO)cc1)C(=O)c1ccco1", "values": [{"measurement": "IC50", "setting": "[1]", "value": 4.56, "unit": "µM"}, {"measurement": "inhibition", "setting": "[2]", "value": "> 50", "unit": "%"}]}, {"smiles": "COc1ccc(C[C@H](NC(=O)[C@H](Cc2ccccc2)NC(=O)c2cnccn2)C(=O)N[C@@H](CC(C)C)C(=O)c2ccco2)cc1", "values": [{"measurement": "IC50", "setting": "[1]", "value": "> 50", "unit": "µM"}, {"measurement": "inhibition", "setting": "[2]", "value": "> 50", "unit": "%"}]}, {"smiles": "COc1ccc(C[C@H](NC(=O)OC(C)(C)C)C(=O)N[C@@H](Cc2ccc(Cl)cc2)C(=O)N[C@@H](CC(C)C)C(=O)c2ccco2)cc1", "values": [{"measurement": "IC50", "setting": "[1]", "value": 50, "unit": "µM"}, {"measurement": "inhibition", "setting": "[2]", "value": "> 50", "unit": "%"}]}, {"smiles": "CC(C)C[C@H](NC(=O)[C@H](C)NC(=O)[C@H](Cc1ccccc1)NC(=O)OCc1ccccc1)C(=O)c1ccco1", "values": [{"measurement": "IC50", "setting": "[1]", "value": "> 50", "unit": "µM"}, {"measurement": "inhibition", "setting": "[2]", "value": "> 50", "unit": "%"}]}]}
